Activity, inhibition in vivo and MSD data for 8 compounds are collected here from ChEMBL document CHEMBL4715911, “Quest for a potent antimalarial drug lead: Synthesis and evaluation of 6,7-dimethoxyquinazoline-2,4-diamines” (Bioorg Med Chem, 2021).

Bounds are passed on as bounds.

Assay [1] has as its system Plasmodium berghei. In words: Antimalarial activity against Plasmodium berghei NK65 infected in po dosed ICR mouse assessed as increase in mean survival days for administered for 4 days. Type of assay: functional, organism-based. Particulars: dose 50-100 mg/kg, time 4.0 day. An outline of the steps:
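Female ICR mice (25–27 g) infected via tail vein with 2×10^7 P. berghei NK65 parasitized RBC. Oral dosing in 0.5% methyl cellulose at 4 h post-infection, then days 1–3. Survival days recorded and mean survival days compared with vehicle controls. Student's t-test and Kaplan-Meier analysis applied. Mice without parasitemia at day 30 counted as cured.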

The subject of assay [2] is Plasmodium berghei. Kind of assay: Antimalarial activity against Plasmodium berghei NK65 infected in ICR mouse assessed as reduction in parasitemia at 57 mg/kg, po qd for 4 days by Diff-Quik staining based microscopic method (reference value: 0%). Particulars: 96 h, time 4 day. Type of assay: functional.
Assay [3] concerns Plasmodium berghei. In words: Antimalarial activity against Plasmodium berghei NK65 infected in ICR mouse assessed as animal mean survival days at 57 mg/kg, po qd for 4 days (reference value: 6.2 day). Type of assay: functional. Particulars: time 4 day.
For assay [4], the system named is Plasmodium berghei. Kind of assay: Antimalarial activity against Plasmodium berghei NK65 infected in ICR mouse assessed as reduction in parasitemia at 57.5 mg/kg, po qd for 4 days by Diff-Quik staining based microscopic method (reference value: 0%). Type of assay: functional. Particulars: 96 h, time 4 day.
Assay [5] relates to Plasmodium berghei. In words: Antimalarial activity against Plasmodium berghei NK65 infected in ICR mouse assessed as parasitemia at 115 mg/kg, po qd for 4 days by Diff-Quik staining based microscopic method (reference value: 28.4 +/- 10.2%). Type of assay: functional. Particulars: time 4 day.
Assay [6] has as its system Plasmodium berghei. Kind of assay: Antimalarial activity against Plasmodium berghei NK65 infected in ICR mouse assessed as parasitemia at 57.5 mg/kg, po qd for 4 days by Diff-Quik staining based microscopic method (reference value: 28.4 +/- 10.2%). It is filed as functional. The conditions noted are these: time 4 day.
Assay [7] relates to Plasmodium berghei. Kind of assay: Antimalarial activity against Plasmodium berghei NK65 infected in ICR mouse assessed as animal mean survival days at 57.5 mg/kg, po qd for 4 days (reference value: 6.2 +/-0.5 day). Particulars: time 4 day. Type of assay: functional.
Assay [8] concerns Plasmodium berghei. In words: Antimalarial activity against Plasmodium berghei NK65 infected in ICR mouse assessed as reduction in parasitemia at 115 mg/kg, po qd for 4 days by Diff-Quik staining based microscopic method (reference value: 0%). It is filed as functional. Particulars: 96 h, time 4 day.
The test system of assay [9] is Plasmodium berghei. Kind of assay: Antimalarial activity against Plasmodium berghei NK65 infected in ICR mouse assessed as animal mean survival days at 115 mg/kg, po qd for 4 days (reference value: 6.2 +/- 0.5 day). Type of assay: functional. Particulars: time 4 day.
Assay [10] deals with Plasmodium berghei. Kind of assay: Antimalarial activity against Plasmodium berghei NK65 infected in ICR mouse assessed as reduction in parasitemia at 63.7 mg/kg, po qd for 4 days by Diff-Quik staining based microscopic method (reference value: 0%). It is filed as functional. The conditions noted are these: 96 h, time 4 day.
Assay [11] concerns Plasmodium berghei. Kind of assay: Antimalarial activity against Plasmodium berghei NK65 infected in ICR mouse assessed as animal mean survival days at 63.7 mg/kg, po qd for 4 days (reference value: 6.2 day). Type of assay: functional. Particulars: time 4 day.
Assay [12] deals with Plasmodium berghei. In words: Antimalarial activity against Plasmodium berghei NK65 infected in ICR mouse assessed as reduction in parasitemia at 58.2 mg/kg, po qd for 4 days by Diff-Quik staining based microscopic method (reference value: 0%). Type of assay: functional. The conditions noted are these: 96 h, time 4 day.
In assay [13] the test system is Plasmodium berghei. In words: Antimalarial activity against Plasmodium berghei NK65 infected in ICR mouse assessed as animal mean survival days at 58.2 mg/kg, po qd for 4 days (reference value: 6.2 +/-0.5 day). It is filed as functional. The conditions noted are these: time 4 day.
Assay [14] relates to Plasmodium berghei. Kind of assay: Antimalarial activity against Plasmodium berghei NK65 infected in ICR mouse assessed as reduction in parasitemia at 116.4 mg/kg, po qd for 4 days by Diff-Quik staining based microscopic method (reference value: 0%). It is filed as functional. The conditions noted are these: 96 h, time 4 day.
The subject of assay [15] is Plasmodium berghei. In words: Antimalarial activity against Plasmodium berghei NK65 infected in ICR mouse assessed as parasitemia at 116.4 mg/kg, po qd for 4 days by Diff-Quik staining based microscopic method (reference value: 28.4 +/- 10.2%). It is filed as functional. Particulars: time 4 day.
Assay [16] has as its system Plasmodium berghei. Kind of assay: Antimalarial activity against Plasmodium berghei NK65 infected in ICR mouse assessed as animal mean survival days at 116.4 mg/kg, po qd for 4 days (reference value: 6.2 +/- 0.5 day). It is filed as functional. Particulars: time 4 day.
For assay [17], the system named is Plasmodium berghei. Kind of assay: Antimalarial activity against Plasmodium berghei NK65 infected in ICR mouse assessed as parasitemia at 58.2 mg/kg, po qd for 4 days by Diff-Quik staining based microscopic method (reference value: 28.4 +/- 10.2%). Type of assay: functional. The conditions noted are these: time 4 day.
The test system of assay [18] is Plasmodium berghei. Kind of assay: Antimalarial activity against Plasmodium berghei NK65 infected in ICR mouse assessed as reduction in parasitemia at 54.7 mg/kg, po qd for 4 days by Diff-Quik staining based microscopic method (reference value: 0%). It is filed as functional. Particulars: 96 h, time 4 day.
Assay [19] relates to Plasmodium berghei. Kind of assay: Antimalarial activity against Plasmodium berghei NK65 infected in ICR mouse assessed as mean survival days at 54.7 mg/kg, po for 4 days (reference value: 6.2 day). It is filed as functional. The conditions noted are these: time 4 day.
Assay [20] concerns Plasmodium berghei. Kind of assay: Antimalarial activity against Plasmodium berghei NK65 infected in ICR mouse assessed as animal mean survival days at 57.2 mg/kg, po qd for 4 days (reference value: 6.2 +/- 0.5 day). It is filed as functional. The conditions noted are these: time 4 day.
Assay [21] has as its system Plasmodium berghei. In words: Antimalarial activity against Plasmodium berghei NK65 infected in ICR mouse assessed as parasitemia at 114.4 mg/kg, po qd for 4 days by Diff-Quik staining based microscopic method (reference value: 28.4 +/- 10.2%). Particulars: time 4 day. Type of assay: functional.
The subject of assay [22] is Plasmodium berghei. Kind of assay: Antimalarial activity against Plasmodium berghei NK65 infected in ICR mouse assessed as parasitemia at 57.2 mg/kg, po qd for 4 days by Diff-Quik staining based microscopic method (reference value: 28.4 +/- 10.2%). Type of assay: functional. The conditions noted are these: time 4 day.
The test system of assay [23] is Plasmodium berghei. In words: Antimalarial activity against Plasmodium berghei NK65 infected in ICR mouse assessed as reduction in parasitemia at 57.2 mg/kg, po qd for 4 days by Diff-Quik staining based microscopic method (reference value: 0%). It is filed as functional. The conditions noted are these: 96 h, time 4 day.
Assay [24] has as its system Plasmodium berghei. Kind of assay: Antimalarial activity against Plasmodium berghei NK65 infected in ICR mouse assessed as reduction in parasitemia at 114.4 mg/kg, po qd for 4 days by Diff-Quik staining based microscopic method (reference value: 0%). The conditions noted are these: 96 h, time 4 day. It is filed as functional.
For assay [25], the system named is Plasmodium berghei. Kind of assay: Antimalarial activity against Plasmodium berghei NK65 infected in ICR mouse assessed as animal mean survival days at 114.4 mg/kg, po qd for 4 days (reference value: 6.2 +/- 0.5 day). It is filed as functional. The conditions noted are these: time 4 day.
Assay [26] has as its system Plasmodium berghei. Kind of assay: Antimalarial activity against Plasmodium berghei NK65 infected in ICR mouse assessed as reduction in parasitemia at 59 mg/kg, po qd for 4 days by Diff-Quik staining based microscopic method (reference value: 0%). It is filed as functional. Particulars: 96 h, time 4 day.
Assay [27] concerns Plasmodium berghei. Kind of assay: Antimalarial activity against Plasmodium berghei NK65 infected in ICR mouse assessed as animal mean survival days at 59 mg/kg, po qd for 4 days (reference value: 6.2 day). Type of assay: functional. The conditions noted are these: time 4 day.

For the compound `COc1cc2nc(N3CCCC3)nc(NC(C)c3ccccc3)c2cc1OC` (configuration not stated), in the assay on Plasmodium berghei [1], the Activity result was “Dose dependent effect”.
Consider `CCCCCCCCNc1nc(N2CCCC2)nc2cc(OC)c(OC)cc12.Cl`, for which, in the assay on Plasmodium berghei [2], the inhibition in vivo at 57 mg/kg was found to be 48.8%. In addition, in the assay on Plasmodium berghei [3], the MSD turned out to be 6.7 days.
Turning to `COc1cc2nc(N3CCCC3)nc(Nc3ccccc3C)c2cc1OC.Cl`, in the assay with Plasmodium berghei [4], the inhibition in vivo at 57.5 mg/kg is 53.9%. In addition, the Activity with Plasmodium berghei [5] is recorded as 11.6%; in the assay with Plasmodium berghei [6], 14.7%. Besides, the MSD turned out to be 7 days in the assay with Plasmodium berghei [7] and 14.5 days with Plasmodium berghei [9]. Moreover, the inhibition in vivo at 115 mg/kg with Plasmodium berghei [8] is 63.8%.
`COc1cc2nc(Nc3ccncc3)nc(NC(C)c3ccccc3)c2cc1OC.Cl.Cl` (configuration not stated): in the assay on Plasmodium berghei [10], the inhibition in vivo at 63.7 mg/kg is 6.6%. The MSD in the assay on Plasmodium berghei [11] was 8.3 days.
With `CCCCNc1nc(N2CCCC2)nc2cc(OC)c(OC)cc12.Cl`, the inhibition in vivo at 58.2 mg/kg with Plasmodium berghei [12] came out at 95.5%. The figures for the MSD in the assay with Plasmodium berghei [13] and in the assay with Plasmodium berghei [16] were 17.5 days and 11.6 days, respectively. Further, the inhibition in vivo at 116.4 mg/kg with Plasmodium berghei [14] is over 99%. The values for the Activity with Plasmodium berghei [15] and in the assay on Plasmodium berghei [17] were 0% and 1.5%, respectively.
For `COc1cc2nc(Nc3ccncc3)nc(Nc3ccccc3C)c2cc1OC.Cl`, in the assay on Plasmodium berghei [18], the inhibition in vivo at 54.7 mg/kg stood at 60.8%. Besides, in the assay with Plasmodium berghei [19], the MSD was 7.3 days.
With `COc1cc2nc(N3CCCC3)nc(NC(C)c3ccccc3)c2cc1OC.Cl` (configuration not stated), the results for the MSD in the assay with Plasmodium berghei [20] and in the assay on Plasmodium berghei [25] were 12 days and 28.2 days, respectively. In addition, the Activity is reported as 0% in the assay with Plasmodium berghei [21] and 2% with Plasmodium berghei [22]. In the assay with Plasmodium berghei [23], the inhibition in vivo at 57.2 mg/kg came to 92.1%. Besides, the inhibition in vivo at 114.4 mg/kg in the assay on Plasmodium berghei [24] is over 99%.
`COc1cc2nc(N3CCCC3)nc(NCc3cccnc3)c2cc1OC.Cl`: the inhibition in vivo at 59 mg/kg in the assay on Plasmodium berghei [26] stood at 80.3%. Also, the MSD in the assay with Plasmodium berghei [27] was 8 days.

Usually inhibition in vivo stands for the percentage by which the read-out fell short of the control.
